Test results: the M2OR odorant receptor database

How the values were obtained:
UniProt Q9WVD9 = details: stereoisomer not certain
Outline: (§1)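 Each receptor–molecule pair is labelled responsive or non-responsive (inactive) according to whether the original authors judged the measured signal statistically different from baseline. The data were taken from the main text and supplementary material of published papers and checked for typos and inconsistencies. Assay methods differed by source, with transient luciferase assays in mammalian cell lines being common.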

UniProt Q9WVN5 = biological target: T1, UniProt Q9WVN5; details: stereoisomer not certain
T1 sequence (whole entry): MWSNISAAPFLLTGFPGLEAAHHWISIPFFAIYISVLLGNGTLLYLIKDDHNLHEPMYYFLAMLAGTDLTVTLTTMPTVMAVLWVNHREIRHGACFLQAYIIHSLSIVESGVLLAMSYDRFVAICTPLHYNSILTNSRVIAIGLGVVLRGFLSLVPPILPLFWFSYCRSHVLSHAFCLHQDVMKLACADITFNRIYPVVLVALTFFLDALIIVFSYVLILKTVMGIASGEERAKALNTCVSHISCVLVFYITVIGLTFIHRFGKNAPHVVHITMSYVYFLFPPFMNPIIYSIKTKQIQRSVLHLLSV
Outline: as §1
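Further: active if original authors judged signal statistically different from baseline.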

Sequence of UniProt Q9WVD9 (Q9WVD9 as listed by the source): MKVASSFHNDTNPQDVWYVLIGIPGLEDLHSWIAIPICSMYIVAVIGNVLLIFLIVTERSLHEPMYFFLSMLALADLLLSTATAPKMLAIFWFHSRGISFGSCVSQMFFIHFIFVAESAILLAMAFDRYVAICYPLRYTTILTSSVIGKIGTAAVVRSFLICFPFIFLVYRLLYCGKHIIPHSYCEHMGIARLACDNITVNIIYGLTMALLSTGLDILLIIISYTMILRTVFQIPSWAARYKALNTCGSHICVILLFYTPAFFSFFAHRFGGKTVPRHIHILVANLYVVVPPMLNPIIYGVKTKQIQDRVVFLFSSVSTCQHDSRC

Compound	odorant receptor agonist call (UniProt Q9WVD9)	odorant receptor agonist call (UniProt Q9WVN5)
CCCC(C)=O	inactive	inactive
CC12CCC(CC1=O)C2(C)C (stereo not given)	inactive	inactive
O=C1Cc2ccccc2O1	inactive	active
CCCCOC(=O)C(C)OC(=O)CCC (stereo not given)	inactive	inactive
CCCCCCCCS	inactive	inactive
CCCCCCCO	inactive	inactive
CCCCC(C)=O	inactive	inactive
CCCCCCCCCO	inactive	inactive
CCCCCC=O	inactive	active
CCCCCC(=O)CC	inactive	inactive
O=C1CCOc2ccccc21	inactive	inactive
CCCCCCOC(C)=O	inactive	inactive
CC(C)=CCCC(C)=CCO	inactive	inactive
CCCCCCC(=O)[O-].[H+]	active	active
CCCCOC=O	inactive	inactive
